In ChEMBL document CHEMBL1938334, “Quinoline tricyclic derivatives. Design, synthesis and evaluation of the antiviral activity of three new classes of RNA-dependent RNA polymerase inhibitors” (Bioorg Med Chem, 2011) one finds EC50 and CC50 data, which are given here for 18 compounds.

One data set has as its system Human alphaherpesvirus 1. Nature of the data set: Antiviral activity against Human herpesvirus 1 strain KOS infected in african green monkey Vero 76 cells assessed as reduction of virus-induced plaque formation after 3 days using crystal violet staining. It counts as functional, organism-based. Conditions: Human alphaherpesvirus 1, KOS, 72 h.
The test system of the next data set is Coxsackievirus B5. As to the kind of experiment: Antiviral activity against Human coxsackievirus B5 Ohio-1 infected in african green monkey Vero 76 cells assessed as reduction of virus-induced plaque formation after 3 days using crystal violet staining. Conditions: Enterovirus B, Ohio-1, Vero, 72 h. Type of data set: functional, organism-based.
For another data set, the system named is Yellow fever virus. As to the kind of experiment: Antiviral activity against Yellow fever virus 17D Stamaril Pasteur J07B01 infected in hamster BHK21 cells assessed as inhibition of virus-induced cytopathogenicity after 3 to 4 days by MTT assay. Type of data set: functional, cell-based. Conditions: Stamaril Pasteur J07B01, BHK-21. In outline:
(§1)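 Host cells were seeded in 96-well plates at 3×10^4 cells/well (MDBK) or 5×10^4 cells/well (BHK-21) and grown to confluent monolayers overnight. They were infected at m.o.i. 0.01 in maintenance MEM with 0.5% inactivated FBS. Serial compound dilutions were added after 1 h. Viability was read by MTT after 3–4 days at 37 °C. EC50 was taken by linear regression against untreated controls. Mean of three determinations.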

The nature of data set [1]: Antiviral activity against Bovine viral diarrhea virus 1-NADL infected in MDBK cells assessed as inhibition of virus-induced cytopathogenicity after 3 to 4 days by MTT assay. As to conditions: Bovine viral diarrhea virus isolates and strains. It counts as functional, cell-based. The essentials:
as §1

The nature of data set [2]: Antiviral activity against Vaccinia virus Lister Elstree infected in african green monkey Vero 76 cells assessed as reduction of virus-induced plaque formation after 3 days using crystal violet staining. Type of data set: functional, cell-based. Conditions: 72 h.
In the next data set the test system is Human orthopneumovirus. As to the kind of experiment: Antiviral activity against Human respiratory syncytial virus A2 infected in african green monkey Vero 76 cells assessed as reduction of virus-induced plaque formation after 5 days using crystal violet staining. Type of data set: functional, organism-based. Conditions: 120 h.
For data set [3], the system named is Human immunodeficiency virus 1. Nature of the data set: Antiviral activity against HIV1 3B infected in human MT4 cells assessed as inhibition of virus-induced cytopathogenicity after 4 days by MTT assay. It counts as functional, organism-based. As to conditions: Human immunodeficiency virus 1, 3B, MT4, 96 h. In outline:
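MT-4 cells (1×10^4 per well) were infected with HIV-1 IIIB at 100 CCID50, m.o.i. 0.01, together with serial compound dilutions. Viability was read by MTT after 4 days at 37 °C. EC50 was taken by linear regression versus untreated controls. Mean of three determinations.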
Background: Damage to the host cells serves as the signal in cytopathic effect assays.

The subject of a further data set is Poliovirus 1. Nature of the data set: Antiviral activity against Human poliovirus 1 strain Sabin Chat infected in african green monkey Vero 76 cells assessed as virus-induced reduction of plaque formation after 2 days using crystal violet staining. As to conditions: Enterovirus C, 48 h. Type of data set: functional, cell-based.
Data set [4] can be described thus: Cytotoxicity against BHK21 cells after 48 to 96 hrs by MTT assay. Type of data set: cell-based, Mesocricetus auratus, BHK-21. As to conditions: hamster. In outline: (§2)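 MDBK seeded at 6×10^5 and BHK at 1×10^6 cells/mL in MEM-Earle's with L-glutamine, 1 mM pyruvate, kanamycin, plus 10% horse serum (MDBK) or 10% FBS (BHK). Cells were grown at 37 °C, 5% CO2 with serial compound dilutions (DMSO stocks diluted in medium). Viability by MTT after 48–96 h. CC50 was taken by linear regression versus untreated controls; three independent determinations.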

The nature of data set [5]: Cytotoxicity against human MT4 cells after 96 hrs by MTT assay. It counts as cell-based. In outline: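 Exponentially growing MT-4 cells seeded at 1×10^5 cells/mL in RPMI-1640 with 10% FBS, penicillin and streptomycin. Incubated with serial compound dilutions at 37 °C, 5% CO2 for 96 h; viability by MTT. CC50 by linear regression relative to untreated controls; mean of three independent determinations.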
In general terms: Formazan colour is commonly taken as a measure of viable cells.

For another data set, the system named is Reovirus sp. As to the kind of experiment: Antiviral activity against Reovirus type-1 3651 infected in hamster BHK21 cells assessed as inhibition of virus-induced cytopathogenicity after 3 to 4 days by MTT assay. It counts as functional, organism-based. Conditions: Reovirus sp., 3651, BHK-21. In outline: as §1
Data set [6] in a line: Cytotoxicity against MDBK cells after 48 to 96 hrs by MTT assay. Conditions: cattle. Type of data set: cell-based, Bos taurus. The essentials: as §2
The subject of data set [7] is Vesicular stomatitis Indiana virus. Nature of the data set: Antiviral activity against clinical isolate Vesicular stomatitis Indiana virus infected in african green monkey Vero 76 cells assessed as reduction of virus-induced plaque formation after 2 days using crystal violet staining. Type of data set: functional, organism-based. As to conditions: 48 h.
Data set [8] can be described thus: Cytotoxicity against african green monkey Vero 76 cells after 48 to 96 hrs by crystal violet staining. It counts as cell-based. As to conditions: chlorocebus sabaeus. The essentials:
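Vero-76 cells were seeded at 4×10^5 cells/mL in D-MEM with L-glutamine, kanamycin and 10% FBS, then exposed to serial compound dilutions at 37 °C, 5% CO2 for 48–96 h. Viability was read by crystal violet staining. 50% cytotoxic concentration by linear regression relative to untreated controls; mean of three independent determinations.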

For orientation: EC50 means the concentration giving half of the maximal effect. One may read the CC50 as the concentration at which the toxic effect on the cells reaches its halfway point. With `Clc1c2ncccc2cc2nn[nH]c12`, the EC50 (with Human alphaherpesvirus 1; with Coxsackievirus B5; with Yellow fever virus; in data set [1]; in data set [2]; in the data set on Human orthopneumovirus) was above 100 µM throughout. Moreover, the EC50 (in data set [3]; with Poliovirus 1; in the data set with Reovirus sp.; in data set [7]) was above 100 µM throughout. Besides, the CC50 in data set [4], in data set [6] and in data set [8] was above 100 µM each time. In [5], this compound returned a CC50 at 96 h above 100 µM.

On to `[O-][n+]1n[nH]c2c(Cl)c3nccc(O)c3cc21`, for which the EC50 (in the data set with Coxsackievirus B5; in the data set with Yellow fever virus; in data set [1]; in [2]; in the data set with Human orthopneumovirus; in [3]) was above 100 µM in each case. In addition, the EC50 (in the data set with Poliovirus 1; in the data set on Reovirus sp.; in data set [7]) was above 100 µM each time. The CC50 in data set [4], in data set [6] and in [8] was above 100 µM each time. Also, the CC50 at 96 h in data set [5] was above 100 µM.

Take `O=[N+]([O-])c1c2cccnc2c(Cl)c2[nH]n[n+]([O-])c12`: the EC50 (in the data set with Coxsackievirus B5; in the data set with Yellow fever virus; in data set [1]; in data set [2]; in the data set with Human orthopneumovirus; in data set [3]) was above 100 µM each time. The EC50 (in the data set with Poliovirus 1; in data set [7]) was above 100 µM in each case. Further, the CC50 in data set [4], in [6] and in data set [8] was above 100 µM in each case. The compound further came in with a CC50 at 96 h in data set [5] above 100 µM.

`CC(=O)n1nnc2c(Cl)c3ncccc3cc21`: the EC50 in the data set on Human alphaherpesvirus 1 was above 100 µM; in the data set on Coxsackievirus B5, above 100 µM; in the data set on Yellow fever virus, above 72 µM; in data set [1], above 30 µM; in [2], above 100 µM; with Human orthopneumovirus, above 100 µM. For the same compound, the EC50 in data set [3] was above 46 µM; in the data set with Poliovirus 1, above 100 µM; in [7], above 100 µM. In addition, the CC50 in data set [4] was 72 µM; in data set [6], 30 µM; in data set [8], above 100 µM. Moreover, the CC50 at 96 h in [5] was determined as 46 µM.

With `c1cnc2cc3[nH]cnc3cc2c1`, the EC50 (with Human alphaherpesvirus 1; in the data set with Coxsackievirus B5; in the data set with Yellow fever virus; in data set [1]; in data set [2]; in [3]) was above 100 µM throughout. For the same compound, the EC50 (with Poliovirus 1; with Reovirus sp.; in [7]) was above 100 µM each time. Also, the CC50 in data set [4], in data set [6] and in data set [8] was above 100 µM throughout. This compound also displayed a CC50 at 96 h in [5] above 100 µM.

As to `Clc1c2ncccc2cc2nc[nH]c12`, the EC50 (with Human alphaherpesvirus 1; in the data set with Coxsackievirus B5; with Yellow fever virus; in [1]; in [2]; in data set [3]) was above 100 µM throughout. For the same compound, the EC50 (in the data set on Poliovirus 1; with Reovirus sp.; in data set [7]) was above 100 µM throughout. The CC50 in [4], in data set [6] and in [8] was above 100 µM throughout. Also, in data set [5], the cytotoxic concentration (CC50) at 96 h was above 100 µM.

As for `O=[N+]([O-])c1ccc(-c2nc3cc4cccnc4cc3[nH]2)cc1`, the EC50 in the data set with Coxsackievirus B5 was 35 µM; with Yellow fever virus it was above 100 µM; in [1], 20 µM; in data set [2] it was above 95 µM; with Human orthopneumovirus, above 95 µM; in data set [3], above 100 µM. Also, the EC50 is above 95 µM in the data set on Poliovirus 1, 67 µM in the data set on Reovirus sp. and above 95 µM in data set [7]. The cytotoxic concentration (CC50) was above 100 µM in data set [4], 90 µM in [6] and 95 µM in data set [8]. Moreover, in data set [5], the CC50 at 96 h is above 100 µM.

For `O=[N+]([O-])c1ccc(-c2nc3cc4cccnc4cc3[nH]2)c2ccccc12`, the EC50 in the data set with Coxsackievirus B5 is above 100 µM; with Yellow fever virus, above 100 µM; in data set [1] it was above 18 µM; in data set [2], above 100 µM; in the data set on Human orthopneumovirus it was above 100 µM; in [3], above 6 µM. In addition, the EC50 was above 100 µM with Poliovirus 1, 50 µM with Reovirus sp. and above 100 µM in data set [7]. The CC50 in data set [4] was above 100 µM; in [6], 18 µM; in data set [8], above 100 µM. In addition, in [5], the CC50 at 96 h worked out at 6 µM.

In the case of `c1cnc2cc3nccnc3cc2c1`, the EC50 (in the data set with Human alphaherpesvirus 1; with Coxsackievirus B5; in the data set with Yellow fever virus; in data set [1]; in data set [2]; in [3]) was above 100 µM in each case. Also, the EC50 (with Poliovirus 1; in data set [7]) was above 100 µM in each case. Further, the CC50 in [4], in [6] and in data set [8] was above 100 µM throughout. In addition, the CC50 at 96 h in data set [5] was above 100 µM.

`C[C@@]1(O)[C@H](O)[C@@H](CO)O[C@H]1n1ccc(N)nc1=O` displayed a CC50 in [4] above 100 µM. Also, in the data set on Reovirus sp., the EC50 came to 16 µM.

Take `c1cnc2cc3[nH]nnc3cc2c1`: the EC50 (in the data set on Human alphaherpesvirus 1; in the data set on Coxsackievirus B5; with Yellow fever virus; in data set [1]; in [2]; in the data set with Human orthopneumovirus) was above 100 µM in each case. Also, the EC50 in data set [3] is above 40 µM; in the data set with Poliovirus 1, above 100 µM; with Reovirus sp., above 100 µM; in [7] it was above 100 µM. In addition, the CC50 in [4], in data set [6] and in data set [8] was above 100 µM in each case. In addition, the CC50 at 96 h in data set [5] was found to be 40 µM.

For the compound `[O-][n+]1n[nH]c2c(Cl)c3ncccc3cc21`, the EC50 was above 100 µM with Human alphaherpesvirus 1; 86 µM in the data set with Coxsackievirus B5; above 100 µM in the data set with Yellow fever virus; above 100 µM in [1]; above 100 µM in [2]; above 100 µM with Human orthopneumovirus. Besides, the EC50 (in data set [3]; in the data set with Poliovirus 1; in [7]) was above 100 µM each time. For the same compound, the CC50 in [4], in data set [6] and in data set [8] was above 100 µM throughout. This compound had a CC50 at 96 h in [5] above 100 µM.

With `C[C@@]1(O)[C@H](O)[C@@H](CO)O[C@H]1n1cnc2c(=O)[nH]c(N)nc21` [2'-B-METHYL-GUANOSINE], the figures for the concentration giving a half-maximal response (EC50) (with Yellow fever virus; in data set [1]) were 1.9 µM and 1.1 µM, respectively. In addition, the CC50 in data set [4] and in data set [6] was above 10 µM in each case.

Consider `C#C[C@@]1(O)[C@H](O)[C@@H](CO)O[C@H]1n1ccc(N)nc1=O` [2'-ETHYNYL-D-CYTIDINE], for which, in the data set with Coxsackievirus B5, the EC50 amounted to 27 µM. Also, in data set [8], the CC50 is above 100 µM.

Take `O=c1cnn([C@@H]2O[C@H](CO)[C@@H](O)[C@H]2O)c(=O)[nH]1` [6-AZAURIDINE]: the EC50 with Human orthopneumovirus turned out to be 1.2 µM. In addition, the CC50 in data set [8] was at least 12.5 µM.

Consider `Nc1nc2c(ncn2COCCO)c(=O)[nH]1` [ACYCLOVIR], for which the CC50 in [8] was above 100 µM.

As for `O=C1Nc2ccc(Cl)cc2[C@@](C#CC2CC2)(C(F)(F)F)O1` [EFAVIRENZ], in data set [5], half-maximal cytotoxicity (CC50 at 96 h) was put at 40 µM.

As to `COc1c(C)c2c(c(O)c1C/C=C(\C)CCC(=O)O)C(=O)OC2` [MYCOPHENOLIC ACID], the EC50 in [2] is 1.5 µM. Further, the 50% cytotoxic concentration (CC50) in [8] is at least 12.5 µM.
